Blank lines part the entries; values can stand above or below the molecule they belong to.
What was measured:
[1] = system: Polθ ATPase domain binding to ssDNA; assay: Microscale thermophoresis
[2] = biological target: Polθ ATPase domain (human) (UniProt O75417); assay: mass photometry
Polθ-ATPase domain = assay: Thermal stability assay; assay type: binding; details: 500 μM compound vs DMSO
[3] = system: Polθ recruitment to ssDNA in U2OS cells; assay: Laser micro-irradiation and immunofluorescence, Polθ recruitment to ssDNA; assay type: cell-based, human; details: 200 μM, 24 h, U2OS POLQ KO cells expressing Myc-Polθ
[4] = system: RPE1 TP53−/−BRCA1−/− cells; assay: DNA fiber assay with S1 nuclease digestion; assay type: cell-based; details: 200 μM NVB vs vehicle
Procedure, shortened: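 Cells (F12, 10% FBS) seeded 24 h, pulsed with 200 μM CldU for 30 min, washed, then 100 μM IdU for 2 h with test compound (200 μM) or DMSO added alongside. CSK permeabilisation 10 min RT. Nuclei were treated with 10 U/ml S1 nuclease (pH 4.6 buffer) for 30 min at 37°C or left undigested. Agarose-plug extraction was used, and ≥200 IdU tracks were scored per treatment (Mann–Whitney).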

Chain of Polθ ATPase domain (O75417 67-894): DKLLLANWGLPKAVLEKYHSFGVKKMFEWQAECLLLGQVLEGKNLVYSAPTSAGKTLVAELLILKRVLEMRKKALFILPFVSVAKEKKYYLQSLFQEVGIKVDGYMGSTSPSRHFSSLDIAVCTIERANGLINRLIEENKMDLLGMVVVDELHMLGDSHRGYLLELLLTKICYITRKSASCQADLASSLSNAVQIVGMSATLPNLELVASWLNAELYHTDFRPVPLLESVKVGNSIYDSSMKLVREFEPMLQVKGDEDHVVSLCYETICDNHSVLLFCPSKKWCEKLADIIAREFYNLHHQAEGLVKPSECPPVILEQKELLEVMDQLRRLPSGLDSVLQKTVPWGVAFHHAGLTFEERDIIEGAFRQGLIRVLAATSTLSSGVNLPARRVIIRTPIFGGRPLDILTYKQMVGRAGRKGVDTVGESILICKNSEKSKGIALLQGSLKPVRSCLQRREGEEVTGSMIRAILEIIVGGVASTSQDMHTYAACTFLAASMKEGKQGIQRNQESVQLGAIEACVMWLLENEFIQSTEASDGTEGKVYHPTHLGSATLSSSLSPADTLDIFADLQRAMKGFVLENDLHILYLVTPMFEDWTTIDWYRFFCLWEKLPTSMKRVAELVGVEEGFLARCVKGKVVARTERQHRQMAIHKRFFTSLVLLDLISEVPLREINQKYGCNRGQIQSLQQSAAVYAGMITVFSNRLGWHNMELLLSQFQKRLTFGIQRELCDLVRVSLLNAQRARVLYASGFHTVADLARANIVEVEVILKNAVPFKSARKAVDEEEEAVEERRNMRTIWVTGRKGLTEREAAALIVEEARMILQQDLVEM

Effect on Polθ binding to ssDNA ([1]; 2000 μM AMP-PNP, MST buffer with 5 mM MgCl2): unable to block
Molecule: Nc1ncnc2c1ncn2[C@@H]1O[C@H](COP(=O)(O)OP(=O)(O)NP(=O)(O)O)[C@@H](O)[C@H]1O [AMP-PNP]

stoichiometry N [2]: 4
Molecule: Polθ ATPase domain (from UniProt O75417 67-894) (domain or fragment)

Effect on Polθ binding to ssDNA ([1]; NVB 100-2000 μM in MST buffer, 120 mM KCl): dose-dependent inhibition
Change in the scattering peak maximum (Polθ-ATPase domain): +2 °C
Molecule: CO[C@@H]1[C@@H](OC(N)=O)[C@@H](O)[C@H](Oc2ccc3c(O)c(NC(=O)c4ccc(O)c(CC=C(C)C)c4)c(=O)oc3c2C)OC1(C)C [NVB, Novobiocin]
Polθ blocked from being recruited to damage sites [3]: ~96%
IdU track lengths following S1 nuclease treatment [4]: dramatic shortening

Reference: paper PMC10570058 (Nucleic Acids Research, 2023)
